Test results taken from ChEMBL document CHEMBL1121429, “Soft drugs. 1. Labile quaternary ammonium salts as soft antimicrobials” (J Med Chem, 1980).

Columns and labels:
[1] = system: Staphylococcus aureus; test: Sterilization time for contact germicidal efficiency (CGE) of salt was tested against at Staphylococcus aureus at pH 6.0, concentration 1007 ppm; type: functional, organism-based
[2] = system: Streptococcus pyogenes; test: Sterilization time for contact germicidal efficiency (CGE) of salt was tested against at Streptococcus pyogenes at pH 8.0, concentration 1042 ppm; type: functional, organism-based
[3] = system: Streptococcus pyogenes; test: Sterilization time for contact germicidal efficiency (CGE) of salt was tested against at Streptococcus pyogenes at pH 6.0, concentration 1007 ppm; type: functional, organism-based
[4] = system: Pseudomonas aeruginosa; test: Sterilization time for contact germicidal efficiency (CGE) of salt was tested against at Pseudomonas aeruginosa at pH 7.0, concentration 1031 ppm; type: functional, organism-based
[5] = system: Pseudomonas aeruginosa
[6] = system: Streptococcus pyogenes
[7] = system: Salmonella typhimurium
[8] = system: Streptococcus pyogenes; test: Sterilization time for contact germicidal efficiency (CGE) of salt was tested against at Streptococcus pyogenes at pH 7.0, concentration 1031 ppm; type: functional, organism-based
[9] = system: Staphylococcus aureus; test: Minimum inhibitory concentration of salt was tested against Staphylococcus aureus aureus at 0.1 M NaH2PO4 adjusted to pH 7.0; type: functional
Procedure, shortened: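 Bacteria grown 18-20 h at 37 °C in tryptose phosphate broth, adjusted to OD650 0.01, then diluted into double-strength medium to about 2 × 10^5 viable organisms/mL. Compound in 0.1 M NaH2PO4 pH 7.0 was serially twofold diluted into sterile water and added 1:1 to the cultures. MIC read after 18-20 h at 37 °C, with viability, sterility and buffer controls.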

[10] = system: Staphylococcus aureus; test: Sterilization time for contact germicidal efficiency (CGE) of salt was tested against at Staphylococcus aureus at pH 8.0, concentration 1042 ppm; type: functional, organism-based
[11] = system: Pseudomonas aeruginosa; test: Sterilization time for contact germicidal efficiency (CGE) of salt was tested against at Pseudomonas aeruginosa at pH 6.0, concentration 1007 ppm; type: functional, organism-based
[12] = system: Staphylococcus aureus; test: Sterilization time for contact germicidal efficiency (CGE) of salt was tested against at Staphylococcus aureus at pH 7.0, concentration 1031 ppm; type: functional, organism-based
[13] = system: Staphylococcus aureus; test: Sterilization time for contact germicidal efficiency (CGE) of salt was tested against Staphylococcus aureus at pH 7.0, concentration 1031 ppm; type: functional, organism-based
[14] = system: Pseudomonas aeruginosa; test: Sterilization time for contact germicidal efficiency (CGE) of salt was tested against at Pseudomonas aeruginosa at pH 8.0, concentration 1042 ppm; type: functional, organism-based
[15] = system: Bacillus subtilis
[16] = system: Staphylococcus aureus; test: Sterilization time for contact germicidal efficiency (CGE) of salt was tested against Staphylococcus aureus at pH 7.0 in water diluent; type: functional
Procedure, shortened: (§1)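 Test solutions of the quaternary salt in buffer stood 30 min at room temperature. 0.2 mL of overnight broth culture was added to 5 mL of solution. Inocula: S. aureus ATCC 6538 6-8 × 10^6 cfu/mL, P. aeruginosa ATCC 9027 12-13 × 10^6/mL, S. pyogenes ATCC 19615 5 × 10^6 cfu/mL. At 0.5-30 min intervals a loop was subcultured into nutrient broth and incubated 7 days at 37 °C. Sterilization time is the first interval giving no growth.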

[17] = system: Staphylococcus aureus; test: Sterilization time for contact germicidal efficiency (CGE) of salt was tested against Staphylococcus aureus at pH 7.0 in horse serum at contact time=5 min; type: functional
Procedure, shortened: (§2)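 S. aureus ATCC 6538 CGE screen with solutions in 0.1 M NaH2PO4 pH 7.0 diluted with 10% horse serum in distilled water, adjusted to pH 7 with CO2. Contact times of 0-15 min were used. Overnight culture was added, and loop subcultures taken at 0.5-30 min were grown 7 days at 37 °C in nutrient broth. Sterilization time is the first interval giving no growth.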

[18] = system: Staphylococcus aureus; test: Sterilization time for contact germicidal efficiency (CGE) of salt was tested against at Staphylococcus aureus at pH 6.0, concentration 1016 p.p.m.; type: functional
Procedure, shortened: (§3)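 Staphylococcus aureus ATCC 6538, overnight broth culture at 6-8 × 10^6 cfu/mL; 0.2 mL inoculated into 5 mL of buffered quaternary salt solution pre-held 30 min at room temperature. Loop subcultures (3 mm) taken at 0.5-30 min intervals into nutrient broth, incubated at 37 °C for 7 days and read daily. The endpoint is the earliest time giving a growth-free subculture.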

[19] = system: Staphylococcus aureus; test: Sterilization time for contact germicidal efficiency (CGE) of salt was tested against at Staphylococcus aureus at pH 7.0, concentration 1027 ppm; type: functional; procedure, shortened: as §3
[20] = system: Pseudomonas aeruginosa; test: Minimum inhibitory concentration of salt was tested against Pseudomonas aeruginosa at 0.1 M NaH2PO4 adjusted to pH 7.0; type: functional
[21] = system: Pseudomonas aeruginosa; test: (§4) Sterilization time for contact germicidal efficiency (CGE) of salt was tested against at Pseudomonas aeruginosa at pH 7.0, concentration 1027 ppm; type: functional; procedure, shortened: as §1
[22] = system: Pseudomonas aeruginosa; test: as §4; type: functional; procedure, shortened: as §1; remark: listed apart in the source
[23] = system: Streptococcus pyogenes; test: Sterilization time for contact germicidal efficiency (CGE) of salt was tested against at Streptococcus pyogenes at pH 8.0, concentration 1022 ppm; type: functional
Procedure, shortened: (§5)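 Streptococcus pyogenes ATCC 19615 overnight culture, 5 × 10^6 cfu/mL; 0.2 mL into 5 mL test solution of salt in buffer, left 30 min at room temperature beforehand. At timed intervals (0.5 to 30 min), a 3-mm loop was transferred to sterile nutrient broth and incubated at 37 °C for 7 days. Sterilization time is the shortest interval without growth; buffer-only and viability controls were run.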

[24] = system: Staphylococcus aureus; test: Sterilization time for contact germicidal efficiency (CGE) of salt was tested against Staphylococcus aureus at pH 7.0 in horse serum at contact time=10 min; type: functional; procedure, shortened: as §2
[25] = system: Staphylococcus aureus; test: Sterilization time for contact germicidal efficiency (CGE) of salt was tested against Staphylococcus aureus at pH 7.0 in horse serum at contact time=0 min; type: functional; procedure, shortened: as §2
[26] = system: Staphylococcus aureus; test: Sterilization time for contact germicidal efficiency (CGE) of salt was tested against at Staphylococcus aureus at pH 8.0, concentration 1022 ppm; type: functional; procedure, shortened: as §3
[27] = system: Bacillus subtilis; test: Minimum inhibitory concentration of salt was tested against Bacillus subtilis at 0.1 M NaH2PO4 adjusted to pH 7.0; type: functional
[28] = system: Pseudomonas aeruginosa; test: Sterilization time for contact germicidal efficiency (CGE) of salt was tested against at Pseudomonas aeruginosa at pH 6.0, concentration 1016 ppm; type: functional; procedure, shortened: as §1
[29] = system: Streptococcus pyogenes; test: Minimum inhibitory concentration of salt was tested against Streptococcus pyogenes aureus at 0.1 M NaH2PO4 adjusted to pH 7.0; type: functional
[30] = system: Staphylococcus aureus; test: Sterilization time for contact germicidal efficiency (CGE) of salt was tested against Staphylococcus aureus at pH 7.0 in horse serum at contact time=15 min; type: functional; procedure, shortened: as §2
[31] = system: Pseudomonas aeruginosa; test: Sterilization time for contact germicidal efficiency (CGE) of salt was tested against at Pseudomonas aeruginosa at pH 8.0, concentration 1022 ppm; type: functional
Procedure, shortened: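 Pseudomonas aeruginosa ATCC 9027 overnight broth culture (12-13 × 10^6 organisms/mL); 0.2 mL added to 5 mL buffered salt solution held 30 min at room temperature. At intervals from 0.5 to 30 min, a 3-mm loop was subcultured into nutrient broth and incubated at 37 °C for 7 days. Sterilization time is the shortest interval whose subculture gave no growth.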

[32] = system: Streptococcus pyogenes; test: Sterilization time for contact germicidal efficiency (CGE) of salt was tested against at Streptococcus pyogenes at pH 6.0, concentration 1016 ppm; type: functional; procedure, shortened: as §5
[33] = system: Salmonella typhimurium; test: Minimum inhibitory concentration of salt was tested against Salmonella Typhimurium […] at 0.1 M NaH2PO4 adjusted to pH 7.0; type: functional; conditions: Salmonella enterica
[34] = system: Streptococcus pyogenes; test: Sterilization time for contact germicidal efficiency (CGE) of salt was tested against at Streptococcus pyogenes at pH 7.0, concentration 1027 ppm; type: functional; procedure, shortened: as §5
[35] = system: Staphylococcus aureus; test: Sterilization time for contact germicidal efficiency (CGE) of salt was tested against Staphylococcus aureus at pH 7.0, concentration 1027 ppm; type: functional; procedure, shortened: as §1
[36] = system: Staphylococcus aureus; test: Sterilization time for contact germicidal efficiency (CGE) of salt was tested against Staphylococcus aureus at pH 7.0, concentration 254 ppm; type: functional
[37] = system: Pseudomonas aeruginosa; test: Sterilization time for contact germicidal efficiency (CGE) of salt was tested against Pseudomonas aeruginosa at pH 7.0, concentration 254 ppm; type: functional
[38] = system: Streptococcus pyogenes; test: Sterilization time for contact germicidal efficiency (CGE) of salt was tested against Streptococcus pyogenes at pH 7.0, concentration 254 ppm; type: functional
[39] = system: Pseudomonas aeruginosa; test: Sterilization time for contact germicidal efficiency (CGE) of salt was tested against at Pseudomonas aeruginosa at pH 7.0, concentration 1116.0 ppm; type: functional; procedure, shortened: as §1
[40] = system: Staphylococcus aureus; test: Sterilization time for contact germicidal efficiency (CGE) of salt was tested against Staphylococcus aureus at pH 7.0, concentration 1116.0 ppm; type: functional; procedure, shortened: as §1
[41] = system: Streptococcus pyogenes; test: Sterilization time for contact germicidal efficiency (CGE) of salt was tested against at Streptococcus pyogenes at pH 7.0, concentration 1116.0 ppm; type: functional; procedure, shortened: as §5
[42] = Toxicity of the salt was tested on white swiss male mice after intraperitoneal administration; type: organism-based; conditions: mouse, in vivo, ip
Procedure, shortened: (§6)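 Male White Swiss mice (MCR-ICR), 20-23 g, 10-20 per dose. Salt given in isotonic NaCl, pH 7.0 (adjusted with sodium bicarbonate). LD50 with confidence limits was calculated by Litchfield–Wilcoxon.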

[43] = Toxicity of the salt was tested on white swiss male mice after intravenous administration; type: organism-based; conditions: mouse, in vivo; procedure, shortened: as §6
[44] = Toxicity of the salt was tested on white swiss male mice after oral administration; type: organism-based; conditions: mouse, in vivo
Procedure, shortened: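 Male White Swiss mice (MCR-ICR), 20-23 g, 10-20 per dose, dosed orally. At higher doses the salt was given in 0.8% NaCl brought to pH 5.84 with sodium bicarbonate. LD50 was calculated by Litchfield–Wilcoxon.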

[45] = system: Pseudomonas aeruginosa; test: Sterilization time for contact germicidal efficiency (CGE) of salt was tested against Pseudomonas aeruginosa at pH 7.0, concentration 610 ppm; type: functional; procedure, shortened: as §1
[46] = system: Staphylococcus aureus; test: Sterilization time for contact germicidal efficiency (CGE) of salt was tested against Staphylococcus aureus at pH 7.0, concentration 610 ppm; type: functional; procedure, shortened: as §1
[47] = system: Streptococcus pyogenes; test: Sterilization time for contact germicidal efficiency (CGE) of salt was tested against Streptococcus pyogenes at pH 7.0, concentration 610 ppm; type: functional; procedure, shortened: as §1
[48] = system: Pseudomonas aeruginosa; test: Sterilization time for contact germicidal efficiency (CGE) of salt was tested against at Pseudomonas aeruginosa at pH 7.0, concentration 1042.1 ppm; type: functional; procedure, shortened: as §1
[49] = system: Staphylococcus aureus; test: Sterilization time for contact germicidal efficiency (CGE) of salt was tested against Staphylococcus aureus at pH 7.0, concentration 1042.1 ppm; type: functional; procedure, shortened: as §1
[50] = system: Streptococcus pyogenes; test: Sterilization time for contact germicidal efficiency (CGE) of salt was tested against at Streptococcus pyogenes at pH 7.0, concentration 1042.1 ppm; type: functional; procedure, shortened: as §5

## Hexadecyl-trimethyl-ammonium bromide
[1]
  TIME: 0.00833 h
[2]
  TIME: 0.00833 h
[3]
  TIME: 0.00833 h
[4]
  TIME: 0.00833 h
[5]
  MIC: 128 p.p.m.
[6]
  MIC: < 2 p.p.m.
[7]
  MIC: 64.3 p.p.m.
[8]
  TIME: 0.00833 h
[9]
  MIC: < 2 p.p.m.
[10]
  TIME: 0.00833 h
[11]
  TIME: 0.00833 h
[12]
  TIME: 0.00833 h
[13]
  TIME: 0.00833 h
[14]
  TIME: 0.00833 h
[15]
  MIC: < 2 p.p.m.

## CCCCCCCCCCCC(=O)OC[N+]12CCC(CC1)CC2.[Cl-]
[16]
  Time: 0.5 min
[17]
  Time: 3 min
[18]
  Time: 1 min
[19]
  Time: 0.5 min
[20]
  MIC: 1050 µg/mL
[21]
  Time: 3 min
[22]
  Time: 0.5 min
[23]
  Time: 2 min
[24]
  Time: 5 min
[25]
  Time: 1 min
[26]
  Time: 0.5 min
[27]
  MIC: 32.8 µg/mL
[28]
  Time: 0.5 min
[9]
  MIC: 16.4 µg/mL
[29]
  MIC: 4.1 µg/mL
[30]
  Time: >30 min
[31]
  Time: 0.5 min
[32]
  Time: 0.5 min
[33]
  MIC: 262 µg/mL
[34]
  Time: 0.5 min
[35]
  Time: 0.5 min

## CCCCCCCCCCCCCCCC(=O)OC[n+]1ccccc1.[Cl-]
[33]
  MIC: 1070 µg/mL

## Cn1ccnc1 [1-METHYLIMIDAZOLE]
[36]
  Time: >30 min
[37]
  Time: >30 min
[38]
  Time: >30 min

## CCCCCCCCCCCC(=O)OC[n+]1cccc(C(=O)NCC)c1.[Cl-]
[20]
  MIC: 1040 µg/mL
[39]
  Time: 3 min
[40]
  Time: 0.5 min
[27]
  MIC: 32.6 µg/mL
[9]
  MIC: 130 µg/mL
[29]
  MIC: 32.6 µg/mL
[33]
  MIC: 522 µg/mL
[41]
  Time: 0.5 min

## CCCCCCCCCCCC(=O)OC[N+]1=CN(C)CC1.[Cl-]
[42]
  LD50: 155 mg/kg
[43]
  LD50: 75 mg/kg
[44]
  LD50: 4110 mg/kg

## CCCCCCCCCCCC(=O)O [DODECANOATE]
[45]
  Time: >30 min
[46]
  Time: >30 min
[47]
  Time: >30 min

## CCCCCCCCCCCCCCCC(=O)OC[N+]1=CN(C)CC1.[Cl-]
[20]
  MIC: > 42.4 µg/mL
[27]
  MIC: > 42.4 µg/mL
[9]
  MIC: 1.3 µg/mL
[29]
  MIC: > 42.4 µg/mL
[33]
  MIC: > 42.4 µg/mL

## CCCCCCCCCCCCCC(=O)OC[n+]1ccccc1.[Cl-]
[48]
  Time: 1 min
[49]
  Time: 1 min
[50]
  Time: 0.5 min
